# Results as given in ChEMBL document CHEMBL1138555, “N-acylated and N,N'-diacylated imidazolidine-2-thione derivatives and N,N'-diacylated tetrahydropyrimidine-2(1H)-thione analogues: synthesis and antiproliferative activity” (Eur J Med Chem, 2009).
# Assays:
# HL-60(TB) = assay: Growth inhibition of human HL-60(TB) cells after 48 hrs by sulforhodamine B assay; assay type: functional; conditions: HL-60, 48 h
# In short: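 NCI 60-cell-line screen protocol: cells exposed to compound at five 10-fold dilutions from 10^-4 to 10^-8 M for the last 48 h of a 72 h incubation. Sulforhodamine B protein assay estimated viability/growth. GI50 (50% growth inhibition) derived; where not reached or exceeded, reported as greater or less than the highest or lowest concentration tested.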
# SNB-75 = assay: Growth inhibition of human SNB75 cells after 48 hrs by sulforhodamine B assay; assay type: functional; conditions: SNB-75, 48 h
# In short: (§1)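 NCI in vitro panel screen. Compounds tested at five 10-fold dilutions, 10^-4 to 10^-8 M. Cells in 96-well plates were exposed for the last 48 h of a 72 h incubation. Viability/growth was read by sulforhodamine B protein assay. GI50 is the concentration giving 50% growth inhibition. Values beyond the tested range are reported as greater or less than the maximum or minimum concentration.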
# A549 = assay: Growth inhibition of human A549 cells after 48 hrs by sulforhodamine B assay; assay type: functional; conditions: A549, 48 h
# In short: (§2)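 NCI screen panel. Five 10-fold concentrations from 10^-4 to 10^-8 M. Exposure for the last 48 h of a 72 h incubation. Growth estimated by sulforhodamine B protein assay. GI50 is the concentration giving 50% growth inhibition. Where that level was not reached or was exceeded, the value is given as above or below the highest or lowest concentration tested.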
# HCT-15 = assay: Growth inhibition of human HCT15 cells after 48 hrs by sulforhodamine B assay; assay type: functional; conditions: HCT-15, 48 h; in short: as §2
# OVCAR-8 = assay: Growth inhibition of human OVCAR8 cells after 48 hrs by sulforhodamine B assay; assay type: functional; conditions: OVCAR-8, 48 h; in short: as §2
# UO-31 = assay: Growth inhibition of human UO31 cells after 48 hrs by sulforhodamine B assay; assay type: functional; conditions: UO-31, 48 h; in short: as §1
# PC-3 = assay: Growth inhibition of human PC3 cells after 48 hrs by sulforhodamine B assay; assay type: functional; conditions: PC-3, 48 h; in short: as §2
# [1] = Growth inhibition of human […] cells after 48 hrs by sulforhodamine B assay; assay type: functional; in short: as §2
# EKVX = assay: Growth inhibition of human EKVX cells after 48 hrs by sulforhodamine B assay; assay type: functional; in short: as §2
# Malme-3M = assay: Growth inhibition of human MALME-3M cells after 48 hrs by sulforhodamine B assay; assay type: functional; in short: as §2
# K562 = assay: Growth inhibition of human K562 cells after 48 hrs by sulforhodamine B assay; assay type: functional; conditions: K562, 48 h; in short: as §2
# IGROV-1 = assay: Growth inhibition of human IGROV1 cells after 48 hrs by sulforhodamine B assay; assay type: functional; conditions: IGROV-1, 48 h; in short: as §2
# NCI-H322M = assay: Growth inhibition of human NCI-H322M cells after 48 hrs by sulforhodamine B assay; assay type: functional; in short: as §2
# DU-145 = assay: Growth inhibition of human DU145 cells after 48 hrs by sulforhodamine B assay; assay type: functional; conditions: DU-145, 48 h; in short: as §2
# BT-549 = assay: Growth inhibition of human BT549 cells after 48 hrs by sulforhodamine B assay; assay type: functional; conditions: BT-549, 48 h; in short: as §2
# SN12C = assay: Growth inhibition of human SN12C cells after 48 hrs by sulforhodamine B assay; assay type: functional; in short: as §1
# MT4 = assay: Antiproliferative activity against human MT4 cells assessed as reduction of growth by MTT assay; assay type: functional, cell-based
# In short: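 MT-4 lymphoblastoid T cells (ATCC) in RPMI 1640 with 10% FCS, penicillin/streptomycin, checked for mycoplasma. 1 × 10⁴ mock-infected cells per well with serial dilutions from a 100 mM DMSO stock. Incubated 4 days at 37 °C, viable cells counted by MTT. IC50 versus untreated controls by linear regression. Mean of three separate experiments.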
# COLO 205 = assay: Growth inhibition of human COLO205 cells after 48 hrs by sulforhodamine B assay; assay type: functional; conditions: COLO 205, 48 h; in short: as §2
# SR = assay: Growth inhibition of human SR cells after 48 hrs by sulforhodamine B assay; assay type: functional; in short: as §1
# ACHN = assay: Growth inhibition of human ACHN cells after 48 hrs by sulforhodamine B assay; assay type: functional; in short: as §2
# SNB-19 = assay: Growth inhibition of human SNB19 cells after 48 hrs by sulforhodamine B assay; assay type: functional; conditions: SNB-19, 48 h; in short: as §1
# CAKI-1 = assay: Growth inhibition of human Caki1 cells after 48 hrs by sulforhodamine B assay; assay type: functional; conditions: CAKI-1, 48 h; in short: as §2
# UACC-62 = assay: Growth inhibition of human UACC62 cells after 48 hrs by sulforhodamine B assay; assay type: functional; conditions: UACC-62, 48 h; in short: as §1
# KM12 = assay: Growth inhibition of human KM12 cells after 48 hrs by sulforhodamine B assay; assay type: functional; conditions: KM12, 48 h; in short: as §2
# HT-29 = assay: Growth inhibition of human HT-29 cells after 48 hrs by sulforhodamine B assay; assay type: functional; conditions: HT-29, 48 h; in short: as §2
# SK-MEL-5 = assay: Growth inhibition of human SK-MEL-5 cells after 48 hrs by sulforhodamine B assay; assay type: functional; conditions: SK-MEL-5, 48 h; in short: as §2
# NCI/ADR-RES = assay: Growth inhibition of human NCI/ADR-RES cells after 48 hrs by sulforhodamine B assay; assay type: functional; in short: as §2
# SK-MEL-28 = assay: Growth inhibition of human SK-MEL-28 cells after 48 hrs by sulforhodamine B assay; assay type: functional; conditions: SK-MEL-28, 48 h; in short: as §2
# HOP-62 = assay: Growth inhibition of human HOP62 cells after 48 hrs by sulforhodamine B assay; assay type: functional; conditions: HOP-62, 48 h; in short: as §2
# SF-295 = assay: Growth inhibition of human SF295 cells after 48 hrs by sulforhodamine B assay; assay type: functional; conditions: SF-295, 48 h; in short: as §2
# SW-620 = assay: Growth inhibition of human SW620 cells after 48 hrs by sulforhodamine B assay; assay type: functional; conditions: SW-620, 48 h; in short: as §1
# MDA-MB-231 = assay: Growth inhibition of human MDA-MB-231 cells after 48 hrs by sulforhodamine B assay; assay type: functional; conditions: MDA-MB-231, 48 h; in short: as §2
# TK-10 = assay: Growth inhibition of human TK10 cells after 48 hrs by sulforhodamine B assay; assay type: functional; conditions: TK-10, 48 h; in short: as §1
# MDA-MB-435 = assay: Growth inhibition of human MDA-MB-435 cells after 48 hrs by sulforhodamine B assay; assay type: functional; conditions: MDA-MB-435, 48 h; in short: as §2
# SK-MEL-2 = assay: Growth inhibition of human SK-MEL-2 cells after 48 hrs by sulforhodamine B assay; assay type: functional; conditions: SK-MEL-2, 48 h; in short: as §2
# M14 = assay: Growth inhibition of human M14 cells after 48 hrs by sulforhodamine B assay; assay type: functional; conditions: M14, 48 h; in short: as §2
# SK-OV-3 = assay: Growth inhibition of human SKOV3 cells after 48 hrs by sulforhodamine B assay; assay type: functional; conditions: SK-OV-3, 48 h; in short: as §2
# MOLT-4 = assay: Growth inhibition of human MOLT4 cells after 48 hrs by sulforhodamine B assay; assay type: functional; conditions: MOLT-4, 48 h; in short: as §2
# RXF 393 = assay: Growth inhibition of human RXF393 cells after 48 hrs by sulforhodamine B assay; assay type: functional; conditions: RXF 393, 48 h; in short: as §2
# HCT-116 = assay: Growth inhibition of human HCT116 cells after 48 hrs by sulforhodamine B assay; assay type: functional; conditions: HCT-116, 48 h; in short: as §2
# NCI-H23 = assay: Growth inhibition of human NCI-H23 cells after 48 hrs by sulforhodamine B assay; assay type: functional; conditions: NCI-H23, 48 h; in short: as §2
# UACC-257 = assay: Growth inhibition of human UACC257 cells after 48 hrs by sulforhodamine B assay; assay type: functional; conditions: UACC-257, 48 h; in short: as §1
# OVCAR-4 = assay: Growth inhibition of human OVCAR4 cells after 48 hrs by sulforhodamine B assay; assay type: functional; conditions: OVCAR-4, 48 h; in short: as §2
# U-251 = assay: Growth inhibition of human U251 cells after 48 hrs by sulforhodamine B assay; assay type: functional; conditions: U-251, 48 h; in short: as §1
# NCI-H460 = assay: Growth inhibition of human NCI-H460 cells after 48 hrs by sulforhodamine B assay; assay type: functional; conditions: NCI-H460, 48 h; in short: as §2
# 786-0 = assay: Growth inhibition of human 786-0 cells after 48 hrs by sulforhodamine B assay; assay type: functional; conditions: 786-0, 48 h; in short: as §2
# LOX IMVI = assay: Growth inhibition of human LOXIMVI cells after 48 hrs by sulforhodamine B assay; assay type: functional; in short: as §2
# HOP-92 = assay: Growth inhibition of human HOP92 cells after 48 hrs by sulforhodamine B assay; assay type: functional; conditions: HOP-92, 48 h; in short: as §2
# OVCAR-3 = assay: Growth inhibition of human OVCAR-3 cells after 48 hrs by sulforhodamine B assay; assay type: functional; conditions: OVCAR-3, 48 h; in short: as §2
smiles,measurement,setting,value
O=C(C(=CN1CCN(C(=O)c2ccco2)C1=S)C(=O)c1ccccc1)c1ccccc1,GI50,HL-60(TB),9.9 µM
same,GI50,SNB-75,27.4 µM
same,GI50,A549,11.3 µM
same,GI50,HCT-15,2.6 µM
same,GI50,OVCAR-8,16.2 µM
same,GI50,UO-31,8.7 µM
same,GI50,PC-3,23.6 µM
same,GI50,[1],8.4 µM
same,GI50,EKVX,8.1 µM
same,GI50,Malme-3M,3.1 µM
same,GI50,K562,3.2 µM
same,GI50,IGROV-1,5.6 µM
same,GI50,NCI-H322M,2.2 µM
same,GI50,DU-145,12.4 µM
same,GI50,BT-549,10 µM
same,GI50,SN12C,6.1 µM
same,IC50,MT4,7 µM
same,GI50,COLO 205,20 µM
same,GI50,SR,1.3 µM
same,GI50,ACHN,5.8 µM
same,GI50,SNB-19,29.2 µM
same,GI50,CAKI-1,7 µM
same,GI50,UACC-62,6.9 µM
same,GI50,KM12,2.3 µM
same,GI50,HT-29,16.9 µM
same,GI50,SK-MEL-5,10.9 µM
same,GI50,NCI/ADR-RES,9.2 µM
same,GI50,SK-MEL-28,17.8 µM
same,GI50,HOP-62,15.9 µM
same,GI50,SF-295,11.1 µM
same,GI50,SW-620,8.7 µM
same,GI50,MDA-MB-231,7.4 µM
same,GI50,TK-10,6.9 µM
same,GI50,MDA-MB-435,7.2 µM
same,GI50,SK-MEL-2,12.1 µM
same,GI50,M14,7 µM
same,GI50,SK-OV-3,41.8 µM
same,GI50,MOLT-4,15.2 µM
same,GI50,RXF 393,5.8 µM
same,GI50,HCT-116,7.9 µM
same,GI50,NCI-H23,7 µM
same,GI50,UACC-257,11.7 µM
same,GI50,OVCAR-4,16.1 µM
same,GI50,U-251,2.7 µM
same,GI50,NCI-H460,2.4 µM
same,GI50,786-0,8.2 µM
same,GI50,LOX IMVI,1.2 µM
same,GI50,HOP-92,27 µM
same,GI50,OVCAR-3,7.3 µM
